The nature of data set [1]: (§1) Ratio of Kcat to Km of the compound.
Data set [2] concerns the target Pancreatic elastase (Sus scrofa) (UniProt P08419+P00772). The data set can be described thus: (§2) Kinetic constant was determined from the initial rates of enzymatic hydrolysis by the Lineweaver-Burke method against elastase at a concentration of 1.4 uM. The class given is protein assay. In a few lines: (§3)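 Porcine pancreatic elastase assayed in 67 mM Tris-HCl pH 8.8 at 37 °C in a thermostatted cuvette. Specific activity was checked with orcein-elastin before each experiment. Leaving-group fluorescence was read at 410/550 nm (MAQ+) or 355/550 nm (6-AQ). Kinetic constants came from initial rates by Lineweaver–Burk analysis.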

In data set [3] the target is Serine protease 1 (Homo sapiens) (UniProt P07477). The data set can be described thus: Kinetic constant was determined from the initial rates of enzymatic hydrolysis by the Lineweaver-Burke method against trypsin enzyme at a concentration of 1.0 uM. The following applies: Sus scrofa. In a few lines:
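Trypsin, active-site titrated with p-nitrophenyl p-guanidinobenzoate, was used in 46 mM Tris-HCl pH 8.1 containing 11 mM CaCl2 at 25 °C. Hydrolysis was monitored by fluorescence, with excitation/emission 410/550 nm for MAQ+ and 355/550 nm for 6-AQ. Initial rates were fitted by the Lineweaver–Burk method.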

Data set [4] has the same target. The description is as §1. The following applies: Sus scrofa.
Data set [5] has as its target Chymotrypsinogen B (Homo sapiens) (UniProt P17538). Put plainly: Kinetic constant was determined from the initial rates of enzymatic hydrolysis by the Lineweaver-Burke method against alpha-chymotrypsin enzyme at a concentration of 2.0 uM. The following applies: Sus scrofa. In short, it runs like this:
(§4)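 Chymotrypsin assayed in 50 mM Tris-HCl pH 8.0 with 10 mM CaCl2 at 25 °C. Active enzyme was titrated with 2-nitro-4-carboxyphenyl diphenylcarbamate. Product release was followed fluorimetrically, with excitation 410 nm and emission 550 nm for MAQ+, and 355/550 nm for 6-AQ. Constants were taken from initial hydrolysis rates by Lineweaver–Burk plots.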

The target is the same in data set [6]. Described as §1. The following applies: Sus scrofa.
The test system of data set [7] is C[n+]1cccc2cc(NC(=O)[C@H](Cc3ccccc3)NC(=O)OCc3ccccc3)ccc21. The data set can be described thus: Kinetic constant was determined from the initial rates of enzymatic hydrolysis by the Lineweaver-Burke method against chymotrypsin enzyme at a concentration of 2.0 uM. The following applies: Sus scrofa. In short, it runs like this: as §4
Data set [8] concerns C[C@H](NC(=O)CCC(=O)O)C(=O)N[C@@H](C)C(=O)N[C@@H](C)C(=O)Nc1ccc2ncccc2c1. The description is as §2. The class given is protein assay. In short, it runs like this: as §3
In data set [9] the test system is C[C@H](NC(=O)OCc1ccccc1)C(=O)N[C@@H](C)C(=O)N[C@@H](C)C(=O)Nc1ccc2c(ccc[n+]2C)c1. Described as §2. In kind it is protein assay. In short, it runs like this:
as §3

In data set [10] the test system is C[C@H](NC(=O)OCc1ccccc1)C(=O)N[C@@H](C)C(=O)Nc1ccc2c(ccc[n+]2C)c1. Described as §2. In kind it is protein assay. In short, it runs like this: as §3

Chain of Pancreatic elastase (Sus scrofa) (from UniProt P08419+P00772) (P00772 whole entry, looked up): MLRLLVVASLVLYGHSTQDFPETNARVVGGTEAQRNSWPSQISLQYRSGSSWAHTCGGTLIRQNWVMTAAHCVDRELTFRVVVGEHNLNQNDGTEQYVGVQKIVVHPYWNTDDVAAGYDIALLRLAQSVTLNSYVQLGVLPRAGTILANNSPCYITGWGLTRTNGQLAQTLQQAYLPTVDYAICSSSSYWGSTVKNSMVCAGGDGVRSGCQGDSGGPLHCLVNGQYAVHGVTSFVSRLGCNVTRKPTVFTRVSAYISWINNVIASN
Chain of Pancreatic elastase (Sus scrofa) (from UniProt P08419+P00772) (P08419 whole entry, looked up): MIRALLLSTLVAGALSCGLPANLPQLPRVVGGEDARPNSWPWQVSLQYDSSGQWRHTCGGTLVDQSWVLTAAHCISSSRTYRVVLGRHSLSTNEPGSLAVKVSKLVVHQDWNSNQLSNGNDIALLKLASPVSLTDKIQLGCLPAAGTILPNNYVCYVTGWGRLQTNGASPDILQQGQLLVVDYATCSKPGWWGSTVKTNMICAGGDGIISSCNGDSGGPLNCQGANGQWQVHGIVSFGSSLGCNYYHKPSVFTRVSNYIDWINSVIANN
Chain of Serine protease 1 (Homo sapiens) (P07477 whole entry): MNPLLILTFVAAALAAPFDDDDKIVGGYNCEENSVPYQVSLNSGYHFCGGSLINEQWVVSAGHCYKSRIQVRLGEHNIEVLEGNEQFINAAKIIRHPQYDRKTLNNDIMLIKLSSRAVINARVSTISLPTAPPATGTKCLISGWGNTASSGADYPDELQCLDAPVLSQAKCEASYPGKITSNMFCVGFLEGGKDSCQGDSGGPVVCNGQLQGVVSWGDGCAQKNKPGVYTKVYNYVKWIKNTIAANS
Chain of Chymotrypsinogen B (Homo sapiens) (P17538 34-164 limits assumed, other chains not shown): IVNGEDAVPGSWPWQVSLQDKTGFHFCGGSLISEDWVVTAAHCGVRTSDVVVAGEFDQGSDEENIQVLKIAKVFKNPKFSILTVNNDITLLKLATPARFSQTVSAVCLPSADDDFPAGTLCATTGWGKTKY
Chain of Chymotrypsinogen B (Homo sapiens) (P17538 167-263 limits assumed, other chains not shown): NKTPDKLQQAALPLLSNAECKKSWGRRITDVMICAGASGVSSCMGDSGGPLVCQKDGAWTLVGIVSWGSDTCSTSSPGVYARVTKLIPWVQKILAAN

As for `C[C@H](NC(=O)CCC(=O)O)C(=O)N[C@@H](C)C(=O)N[C@@H](C)C(=O)Nc1ccc2ncccc2c1`, the Ratio in [1] was 3400 M⁻¹ s⁻¹. The k cat in data set [2] amounted to 1.7 s⁻¹.
Consider `C[n+]1cccc2cc(NC(=O)C(CCCN=C(N)N)NC(=O)c3ccccc3)ccc21` (stereo not drawn), for which the k cat in [3] came out at 0.14 s⁻¹. Also, the Ratio in data set [4] worked out at 636 M⁻¹ s⁻¹.
`O=C(O)CCCC(=O)N[C@@H](Cc1ccccc1)C(=O)Nc1ccc2ncccc2c1` had a k cat in data set [5] of 0.14 s⁻¹. In addition, the Ratio in [6] was found to be 79 M⁻¹ s⁻¹.
On to `C[C@H](NC(=O)OCc1ccccc1)C(=O)N[C@@H](C)C(=O)Nc1ccc2c(ccc[n+]2C)c1`, for which, in data set [1], the Ratio came out at 10 M⁻¹ s⁻¹. Further, in data set [2], the k cat was 0.043 s⁻¹.
Regarding `N=C(N)NCCCC(NC(=O)c1ccccc1)C(=O)Nc1ccc2ncccc2c1` (stereo not drawn), in [3], the k cat turned out to be 0.6 s⁻¹. Moreover, the Ratio in [4] was determined as 1500 M⁻¹ s⁻¹.
For orientation: Km means the substrate concentration at which the rate is half of its maximum. Regarding “Chymotrypsinogen A (Bos taurus) (from UniProt P00766)”, in data set [7], the Km is 180 µM.
The compound `C[n+]1cccc2cc(NC(=O)[C@H](Cc3ccccc3)NC(=O)OCc3ccccc3)ccc21` returned a k cat in data set [5] of 0.4 s⁻¹. The Ratio in data set [6] came out at 2220 M⁻¹ s⁻¹.
As to “Pancreatic elastase (Sus scrofa) (from UniProt P08419+P00772)”, the Km in data set [8] stood at 500 µM; in data set [9], 230 µM; in data set [10] it was 4170 µM.
For the compound `C[C@H](NC(=O)OCc1ccccc1)C(=O)N[C@@H](C)C(=O)N[C@@H](C)C(=O)Nc1ccc2c(ccc[n+]2C)c1`, the Ratio in data set [1] came to 4740 M⁻¹ s⁻¹. Further, in [2], the k cat amounted to 1.09 s⁻¹.

For the origin of these results see ChEMBL document CHEMBL1122724, “Synthesis and kinetic studies of protease substrates containing the 1-methyl-6-aminoquinolinium ion as a fluorogenic leaving group” (J Med Chem, 1984).
